Data reported in ChEMBL document CHEMBL1134439, “Radioiodinated styrylbenzenes and thioflavins as probes for amyloid aggregates” (J Med Chem, 2001).
Several values for one entry are separate records, joined by “and”; a condition that tells them apart may be missing. Equal values may be shown once.

How the values were obtained:
[1] = test system: Mus musculus; experiment: Biodistribution was measured in mice heart 60 minutes after intravenous injection of [125I]-labeled styrylbenzene.; type: ADME, organism-based; details: in vivo, 1 h
Outline: (§1)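 ICR mice (2-3 months old, 20-30 g) under ether anesthesia received 5-10 µCi ¹²⁵I tracer in 0.15 mL saline by tail-vein injection. Animals were killed by cardiac excision at set times post-injection. Organs were removed, weighed and γ-counted. Values are % dose per organ against diluted injectate aliquots, taking blood and muscle as 7% and 40% of body weight. Mean of 3-4 mice ± SD.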

[2] = test system: Mus musculus; experiment: Biodistribution was measured in mice kidney 30 minutes after intravenous injection of [125I]-labeled styrylbenzene.; type: ADME, organism-based; details: in vivo, 0.5 h; outline: as §1
[3] = test system: Mus musculus; experiment: Biodistribution was measured in mice kidney 5 minutes after intravenous injection of [125I]-labeled styrylbenzene.; type: ADME, organism-based; details: in vivo; outline: as §1
[4] = test system: Mus musculus; experiment: Biodistribution was measured in mice kidney 60 minutes after intravenous injection of [125I]-labeled styrylbenzene.; type: ADME, organism-based; details: in vivo, 1 h; outline: as §1
[5] = test system: Mus musculus; experiment: Biodistribution was measured in mice liver 30 minutes after intravenous injection of [125I]-labeled styrylbenzene.; type: ADME, organism-based; details: in vivo, 0.5 h; outline: as §1
[6] = test system: Mus musculus; experiment: Biodistribution was measured in mice liver 5 minutes after intravenous injection of [125I]-labeled styrylbenzene.; type: ADME, organism-based; details: in vivo; outline: as §1
[7] = test system: Mus musculus; experiment: Biodistribution was measured in mice liver 60 minutes after intravenous injection of [125I]-labeled styrylbenzene.; type: ADME, organism-based; details: in vivo, 1 h; outline: as §1
[8] = test system: Mus musculus; experiment: Biodistribution was measured in mice muscle 30 minutes after intravenous injection of [125I]-labeled styrylbenzene.; type: ADME, organism-based, Muscle tissue; details: in vivo, 0.5 h; outline: as §1
[9] = test system: Mus musculus; experiment: Biodistribution was measured in mice muscle 5 minutes after intravenous injection of [125I]-labeled styrylbenzene.; type: ADME, organism-based, Muscle tissue; details: in vivo; outline: as §1
[10] = test system: Mus musculus; experiment: Biodistribution was measured in mice muscle 60 minutes after intravenous injection of [125I]-labeled styrylbenzene.; type: ADME, organism-based, Muscle tissue; details: in vivo, 1 h; outline: as §1
[11] = test system: Mus musculus; experiment: Biodistribution was measured in mice skin 30 minutes after intravenous injection of [125I]-labeled styrylbenzene.; type: ADME, organism-based, Zone of skin; details: in vivo, 0.5 h; outline: as §1
[12] = test system: Mus musculus; experiment: Biodistribution was measured in mice skin 5 minutes after intravenous injection of [125I]-labeled styrylbenzene.; type: ADME, organism-based, Zone of skin; details: in vivo; outline: as §1
[13] = test system: Mus musculus; experiment: Biodistribution was measured in mice skin 60 minutes after intravenous injection of [125I]-labeled styrylbenzene.; type: ADME, organism-based, Zone of skin; details: in vivo, 1 h; outline: as §1
[14] = test system: Mus musculus; experiment: Biodistribution was measured in mice spleen 30 minutes after intravenous injection of [125I]-labeled styrylbenzene.; type: ADME, organism-based; details: in vivo, 0.5 h
Outline: (§2)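 ICR mice (2-3 months old, 20-30 g) under ether anesthesia; 0.15 mL saline containing 5-10 µCi ¹²⁵I tracer injected into tail vein. Sacrifice by cardiac excision at set times; organs removed, weighed, γ-counted. Expressed as % dose per organ versus diluted aliquots of injectate. Mean of three or four mice ± SD.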

[15] = test system: Mus musculus; experiment: Biodistribution was measured in mice spleen 5 minutes after intravenous injection of [125I]-labeled styrylbenzene.; type: ADME, organism-based; details: in vivo; outline: as §2
[16] = test system: Mus musculus; experiment: Biodistribution was measured in mice spleen 60 minutes after intravenous injection of [125I]-labeled styrylbenzene.; type: ADME, organism-based; details: in vivo, 1 h; outline: as §2
[17] = test system: Mus musculus; experiment: Biodistribution was measured in mice blood 30 minutes after intravenous injection of [125I]-labeled styrylbenzene.; type: ADME, organism-based; details: in vivo, 0.5 h; outline: as §1
[18] = test system: Mus musculus; experiment: Biodistribution was measured in mice blood 5 minutes after intravenous injection of [125I]-labeled styrylbenzene.; type: ADME, organism-based; details: in vivo; outline: as §1
[19] = test system: Mus musculus; experiment: Biodistribution was measured in mice lung 30 minutes after intravenous injection of [125I]-labeled styrylbenzene.; type: ADME, organism-based; details: in vivo, 0.5 h; outline: as §1
[20] = test system: Mus musculus; experiment: Biodistribution was measured in mice lung 5 minutes after intravenous injection of [125I]-labeled styrylbenzene.; type: ADME, organism-based; details: in vivo; outline: as §1
[21] = test system: Mus musculus; experiment: Biodistribution was measured in mice lung 60 minutes after intravenous injection of [125I]-labeled styrylbenzene.; type: ADME, organism-based; details: in vivo, 1 h; outline: as §1
[22] = test system: Mus musculus; experiment: Biodistribution was measured in mice brain 5 minutes after intravenous injection of [125I]-labeled styrylbenzene; type: ADME, organism-based; details: in vivo; outline: as §1
[23] = test system: Mus musculus; experiment: Biodistribution was measured in mice brain 60 minutes after intravenous injection of [125I]-labeled styrylbenzene; type: ADME, organism-based; details: in vivo, 1 h; outline: as §1
[24] = test system: Mus musculus; experiment: Biodistribution was measured in mice heart 30 minutes after intravenous injection of [125I]-labeled styrylbenzene.; type: ADME, organism-based; details: in vivo, 0.5 h; outline: as §1
[25] = test system: Mus musculus; experiment: Biodistribution was measured in mice heart 5 minutes after intravenous injection of [125I]-labeled styrylbenzene.; type: ADME, organism-based; details: in vivo; outline: as §1
[26] = test system: Mus musculus; experiment: Biodistribution was measured in mice blood 60 minutes after intravenous injection of [125I]-labeled styrylbenzene.; type: ADME, organism-based; details: in vivo, 1 h; outline: as §1
[27] = test system: Mus musculus; experiment: Biodistribution was measured in mice brain 30 minutes after intravenous injection of [125I]-labeled styrylbenzene; type: ADME, organism-based; details: in vivo, 0.5 h; outline: as §1
[28] = target: T1, Amyloid-beta precursor protein (Homo sapiens, UniProt P05067); experiment: Inhibition constant for amyloid beta compared to [125I]TZDM
Outline: (§3)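 Aβ(1-40) or Aβ(1-42) aggregated at 0.5 or 0.25 mg/mL respectively in pH 7.4 buffer (10 mM sodium phosphate, 1 mM EDTA), 37 °C, 36-42 h with shaking. Competition against ¹²⁵I radioligand with fibrils 10-50 nM (final), 10% EtOH, 1 mL. Incubation 3 h room temperature. Bound ligand collected by GF/B filtration, γ-counted. Ki by nonlinear regression. Mean ± SEM, three experiments in duplicate.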

[29] = target: T1, Amyloid-beta precursor protein; experiment: Inhibition constant for aggregates of amyloid beta compared to [125I]IMSB; outline: as §3

T1 sequence (P05067 whole entry): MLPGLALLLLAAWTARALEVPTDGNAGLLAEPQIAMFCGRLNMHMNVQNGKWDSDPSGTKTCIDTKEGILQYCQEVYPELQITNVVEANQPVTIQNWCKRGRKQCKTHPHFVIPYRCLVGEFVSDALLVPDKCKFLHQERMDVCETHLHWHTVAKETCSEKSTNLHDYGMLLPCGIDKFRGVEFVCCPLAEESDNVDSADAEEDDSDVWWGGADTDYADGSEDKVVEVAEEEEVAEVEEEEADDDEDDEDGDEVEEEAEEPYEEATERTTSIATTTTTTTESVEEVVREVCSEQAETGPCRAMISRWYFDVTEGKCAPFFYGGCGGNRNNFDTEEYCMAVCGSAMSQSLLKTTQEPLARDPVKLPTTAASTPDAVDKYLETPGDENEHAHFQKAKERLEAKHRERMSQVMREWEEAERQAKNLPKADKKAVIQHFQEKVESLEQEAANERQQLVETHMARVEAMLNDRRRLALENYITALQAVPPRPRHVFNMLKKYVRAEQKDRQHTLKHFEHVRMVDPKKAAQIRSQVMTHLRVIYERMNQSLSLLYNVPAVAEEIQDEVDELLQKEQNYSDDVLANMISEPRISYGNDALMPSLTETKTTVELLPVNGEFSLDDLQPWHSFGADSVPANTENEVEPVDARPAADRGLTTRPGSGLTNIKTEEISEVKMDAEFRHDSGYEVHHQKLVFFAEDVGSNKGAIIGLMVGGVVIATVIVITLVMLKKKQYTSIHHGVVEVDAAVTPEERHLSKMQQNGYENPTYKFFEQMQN

Dose/organ [1]: 0.12%
Dose/organ [2]: 0.46%
Dose/organ [3]: 1.31%
Dose/organ [4]: 0.23%
Dose/organ [5]: 24.47%
Dose/organ [6]: 47.85%
Dose/organ [7]: 6.14%
Dose/organ [8]: 1.82%
Dose/organ [9]: 3.16%
Dose/organ [10]: 1.3%
Dose/organ [11]: 1.44%
Dose/organ [12]: 1.56%
Dose/organ [13]: 1.02%
Dose/organ [14]: 0.07%
Dose/organ [15]: 0.17%
Dose/organ [16]: 0.03%
Dose/organ [17]: 5.19%
Dose/organ [18]: 22.52%
Dose/organ [19]: 0.31%
Dose/organ [20]: 0.89%
Dose/organ [21]: 0.16%
Dose/organ [22]: 0.14%
Dose/organ [23]: 0.02%
Dose/organ [24]: 0.18%
Dose/organ [25]: 0.43%
Dose/organ [26]: 2.17%
Dose/organ [27]: 0.03%
Ki [28]: > 1000 nM
Ki [29]: 0.17 nM and 0.8 nM
SMILES: COc1ccc(/C=C/c2ccc(/C=C/c3ccc(OC)c(C(=O)O)c3)c(I)c2)cc1C(=O)O
